Measurements from ChEMBL document CHEMBL3352049, “Taxanes with high potency inducing tubulin assembly overcome tumoural cell resistances” (Bioorg Med Chem, 2014).
Calls of active or inactive are those of the source. The rule behind the calls is not given here.

What was measured:
A2780 [1] = assay: Cytotoxicity against human A2780 cells by MTT assay; type: functional, cell-based
[2] = Cytotoxicity against human A2780AD cells by MTT assay; type: functional, cell-based; details: A2780 ADR
1A9 [3] = assay: Resistance ratio of IC50 for human 1A9PTX10 cells to IC50 for human 1A9 cells; type: functional
In short: (§1)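 Relative resistance is the IC50 in the 1A9 tubulin-mutant line divided by the IC50 in parental 1A9 ovarian carcinoma cells. Each IC50 (nM) is the mean ± SEM of three independent assays.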

Tubulin (Bos taurus) = Tubulin (Bos taurus) (UniProt Q6B856+Q862L2+Q862F3); assay: Induction of calf brain tubulin polymerization assessed as tubulin concentration required to form microtubules by electron microscopy
In short: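 Critical tubulin concentration found by centrifugation and quantification of the polymer formed. Polymers adsorbed onto formvar/carbon-coated copper grids, stained with 1% uranyl acetate, and viewed by electron microscopy at 100 kV.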

HeLa [4] = assay: Cytotoxicity against human HeLa cells transfected with wild-type tubulin beta3 by MTT assay; type: functional, cell-based
In short: (§2)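 MTT assay run as a modified version of an earlier method. IC50 in nM is the mean ± SEM of three independent assays. Relative resistance is the IC50 in the resistant line (1A9 tubulin mutants, or βIII-transfected HeLa) divided by the IC50 in the parental line (1A9 or HeLa).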

microtubule (Bos taurus) [5] = assay: Binding affinity to microtubule (Bos taurus) after 30 mins at 30 degC by flutax-2 displacement method
microtubule (Bos taurus) [6] = assay: Binding affinity to microtubule (Bos taurus) by TR-NOESY spectroscopy
1A9 [7] = assay: Resistance ratio of IC50 for human 1A9PTX22 cells to IC50 for human 1A9 cells; type: functional; in short: as §1
[8] = Cytotoxicity against human 1A9/A8 cells by MTT assay; type: functional, cell-based; in short: as §2
microtubule (Bos taurus) [9] = assay: Binding affinity to microtubule (Bos taurus) after 30 mins at 40 degC by flutax-2 displacement method
microtubule (Bos taurus) [10] = assay: Binding affinity to microtubule (Bos taurus) by STD NMR spectroscopy
A549 [11] = assay: Cell cycle arrest at G2/M phase in human A549 cells at 60 nM after 20 hrs by flow cytometry; type: functional, cell-based
HeLa [12] = assay: Cytotoxicity against human HeLa cells by MTT assay; type: functional, cell-based; in short: as §2
microtubule (Bos taurus) [13] = assay: Binding affinity to microtubule (Bos taurus) after 30 mins at 32 degC by flutax-2 displacement method
[14] = Cell cycle arrest at G2/M phase in human A2780AD cells at 60 nM after 20 hrs by flow cytometry; type: functional, cell-based; details: A2780 ADR
microtubule (Bos taurus) [15] = assay: Binding affinity to microtubule (Bos taurus) after 30 mins at 42 degC by flutax-2 displacement method
microtubule (Bos taurus) [16] = assay: Binding affinity to microtubule (Bos taurus) after 30 mins at 27 degC by flutax-2 displacement method
A2780 [17] = assay: Cell cycle arrest at G2/M phase in human A2780 cells at 60 nM after 20 hrs by flow cytometry; type: functional, cell-based
1A9 [18] = assay: Resistance ratio of IC50 for human 1A9/A8 cells to IC50 for human 1A9 cells; type: functional
[19] = Cytotoxicity against human 1A9PTX10 cells by MTT assay; type: functional, cell-based; details: 1A9/ptx-10; in short: as §2
HeLa [20] = assay: Resistance ratio of IC50 for human HeLa cells transfected with wild-type tubulin beta3 to IC50 for human HeLa cells; type: functional
In short: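 Relative resistance is the IC50 in HeLa cells transfected with wild-type βIII-tubulin divided by the IC50 in parental HeLa cells. Each IC50 (nM) is the mean ± SEM of three independent assays.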

1A9 [21] = assay: Cytotoxicity against human 1A9 cells by MTT assay; type: functional, cell-based; in short: as §2
microtubule (Bos taurus) [22] = assay: Binding affinity to microtubule (Bos taurus) after 30 mins at 26 degC by flutax-2 displacement method
A549 [23] = assay: Cell cycle arrest at G2/M phase in human A549 cells at 30 nM after 20 hrs by flow cytometry; type: functional, cell-based
[24] = Resistance ratio of IC50 for human A2780AD cells to IC50 for human A2780 cells; type: functional, A2780 ADR
A549 [25] = assay: Effect on microtubule cytoskeleton in human A549 cells assessed as induction of micronuleated cells with short microtubules in cytoplasm at 60 to 120 nM after 24 hrs by immunofluorescence assay; type: cell-based
In short: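 A549 cells were grown overnight on coverslips, then given DMSO vehicle or ligand (60 or 120 nM) for 24 h. Cells were permeabilized with Triton X-100 and fixed in 3.7% formaldehyde. Microtubules were stained with DM1A α-tubulin antibody and DNA with Hoechst 33342. Preparations were viewed by epifluorescence microscopy.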

microtubule (Bos taurus) [26] = assay: Binding affinity to microtubule (Bos taurus) after 30 mins at 37 degC by flutax-2 displacement method
[27] = Cell cycle arrest at G2/M phase in human A2780AD cells at 30 nM after 20 hrs by flow cytometry; type: functional, cell-based; details: A2780 ADR
microtubule (Bos taurus) [28] = assay: Binding affinity to microtubule (Bos taurus) after 30 mins at 35 degC by flutax-2 displacement method
A2780 [29] = assay: Cell cycle arrest at G2/M phase in human A2780 cells at 30 nM after 20 hrs by flow cytometry; type: functional, cell-based
[30] = Cytotoxicity against human MCF7/R cells by MTT assay; type: functional, cell-based; details: MCF7R
[31] = Cytotoxicity against human 1A9PTX22 cells by MTT assay; type: functional, cell-based; details: 1A9/ptx-22; in short: as §2

In the case of `CC(=O)O[C@@]12CO[C@@H]1C[C@H](O)[C@@]1(C)C(=O)[C@H](OC(=O)N(C)C)C3=C(C)[C@@H](OC(=O)[C@H](O)[C@H](C=C(F)F)NC(=O)OC(C)(C)C)C[C@@](O)([C@@H](OC(=O)c4ccccc4)[C@H]21)C3(C)C`, the IC50 (A2780 [1]) is reported as 3.5 nM, the IC50 [2] is reported as 15.1 nM and the “Ratio IC50” value (1A9 [3]) is reported as 1.6. The Activity (Tubulin (Bos taurus)) was 0.3 µM, the IC50 (HeLa [4]) was 3.5 nM and the Kb (microtubule (Bos taurus) [5]) was 13 ×10⁷ /M. The Activity (microtubule (Bos taurus) [6]) was “Active”, the “Ratio IC50” value (1A9 [7]) was 2.2 and the IC50 [8] was 4 nM. The Kb (microtubule (Bos taurus) [9]) was 10 ×10⁷ /M, the Activity (microtubule (Bos taurus) [10]) was “Active” and the Activity (A549 [11]) was “Active”. The IC50 (HeLa [12]) was 2.5 nM, the Kb (microtubule (Bos taurus) [13]) was 13 ×10⁷ /M and the Activity [14] was “Active”. The Kb (microtubule (Bos taurus) [15]) was 8 ×10⁷ /M, the Kb (microtubule (Bos taurus) [16]) was 14 ×10⁷ /M and the Activity (A2780 [17]) was “Active”. The “Ratio IC50” value (1A9 [18]) was 1.2, the IC50 [19] was 5.25 nM and the “Ratio IC50” value (HeLa [20]) was 1.4. For the same compound, the IC50 (1A9 [21]) was 3.2 nM, the Kb (microtubule (Bos taurus) [22]) was 15 ×10⁷ /M and the Activity (A549 [23]) was “Active”. For the same compound, the “Ratio IC50” value [24] was 4.3, the Activity (A549 [25]) was “Active” and the Kb (microtubule (Bos taurus) [26]) was 10 ×10⁷ /M. The Activity [27] was “Active”, the Kb (microtubule (Bos taurus) [28]) was 10 ×10⁷ /M and the Activity (A2780 [29]) was “Active”. For the same compound, the IC50 [30] was 4.3 nM and the IC50 [31] was 7 nM.
